The values that follow come from article PMC4332549 (ChemMedChem, 2012).

The target in data set [1] is T1, hGAL1 (human galanin receptor GalR1) (Homo sapiens, UniProt P47211).
T1 sequence (P47211 1-349): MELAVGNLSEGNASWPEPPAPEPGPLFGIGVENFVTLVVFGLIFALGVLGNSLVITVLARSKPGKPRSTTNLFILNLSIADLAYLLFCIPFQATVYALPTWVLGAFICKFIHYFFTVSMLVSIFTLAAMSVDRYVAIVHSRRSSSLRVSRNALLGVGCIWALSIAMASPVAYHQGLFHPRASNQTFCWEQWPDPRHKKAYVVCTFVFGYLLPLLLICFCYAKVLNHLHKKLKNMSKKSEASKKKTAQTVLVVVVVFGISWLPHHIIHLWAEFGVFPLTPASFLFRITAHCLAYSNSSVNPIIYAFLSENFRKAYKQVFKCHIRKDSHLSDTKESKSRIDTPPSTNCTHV
In words: Competitive binding assay, Eu-labeled galanin, time-resolved fluorescence.

For data set [2] the following is noted: octanol-water log D, shake-flask / HPLC; cited from earlier work.
The next data set can be described thus: Rat serum stability. The class given is in vitro ADME. The method, boiled down:
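Male Sprague-Dawley rat trunk-blood serum, kept at −80 °C and used within 3 months. 10 μg peptide in 1 mL pre-warmed 25% serum in 0.1 M Tris-HCl pH 7.5 at 37 °C. Sampled at 0, 30 min, 1, 2, 4 and 8 h, quenched with TCA/isopropanol at −20 °C for 20 min, then centrifuged. Intact peptide measured by reverse-phase HPLC; t1/2 fitted from ≥3 independent time-courses.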

The target in data set [3] is T2, hGAL2 (human galanin receptor GalR2) (Homo sapiens, UniProt O43603).
T2 sequence (O43603 1-387): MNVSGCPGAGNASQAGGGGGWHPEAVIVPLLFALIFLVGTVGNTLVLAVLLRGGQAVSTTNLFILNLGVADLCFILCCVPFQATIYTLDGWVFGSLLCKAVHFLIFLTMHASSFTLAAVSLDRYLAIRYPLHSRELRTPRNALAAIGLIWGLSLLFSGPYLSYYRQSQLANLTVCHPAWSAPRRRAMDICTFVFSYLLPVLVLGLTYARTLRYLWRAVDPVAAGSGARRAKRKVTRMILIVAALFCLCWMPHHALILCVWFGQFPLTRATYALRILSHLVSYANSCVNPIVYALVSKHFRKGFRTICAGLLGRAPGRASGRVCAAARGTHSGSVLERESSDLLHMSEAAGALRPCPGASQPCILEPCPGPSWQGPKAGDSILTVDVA
As to the kind of experiment: Competitive binding assay, Eu-labeled galanin, time-resolved fluorescence.

Square brackets hold non-standard residues; d marks the D form. Peptide text beside a SMILES is read from it. * marks the point of attachment. Palmitoyl = CCCCCCCCCCCCCCCC(=O)*; Ahp = NCCCCCCC(=O)O; Ahx = NCCCCCC(=O)O; Sar = CNCC(=O)O

The compound `CCCCCCCCCCCCCCCC(=O)NCCCC[C@H](NC(=O)[C@H](CCCCN)NC(=O)[C@H](CCCCN)NC(=O)CCCCCNC(=O)[C@H](Cc1ccc(O)cc1)NC(=O)CNC(=O)[C@H](C)NC(=O)[C@H](CO)NC(=O)[C@H](CC(N)=O)NC(=O)[C@H](CC(C)C)NC(=O)[C@@H](NC(=O)[C@H](Cc1c[nH]c2ccccc12)NC(=O)CNC)[C@@H](C)O)C(=O)N[C@@H](CCCCN)C(N)=O` [L-Gal(6-Ahx)-B2] (H-[Sar]WTLNSAGY[Ahx]KKK(Palmitoyl)K-NH2) yielded a Ki in data set [1] of 1.17 ± 0.3 µM.

Turning to `CCCCCCCCCCCCCCCC(=O)NCCCC[C@H](NC(=O)[C@H](CCCCN)NC(=O)[C@H](CCCCN)NC(=O)[C@@H]1CCCN1C(=O)CNC(=O)[C@H](CC(C)C)NC(=O)[C@H](CC(C)C)NC(=O)[C@H](Cc1ccc(O)cc1)NC(=O)CNC(=O)[C@H](C)NC(=O)[C@H](CO)NC(=O)[C@H](CC(N)=O)NC(=O)[C@H](CC(C)C)NC(=O)[C@@H](NC(=O)[C@H](Cc1c[nH]c2ccccc12)NC(=O)CNC)[C@@H](C)O)C(=O)N[C@@H](CCCCN)C(N)=O` [Gal-B2], the “log D” value in data set [2] is listed as 1.24. Also, the “increase of t1/2 compared to Gal(1-16)” value in “Rat serum stability” (rat serum) was 80 fold. On to `CCCCCCCCCCCCCCCC(=O)NCCCC[C@H](NC(=O)[C@H](CCCCN)NC(=O)[C@H](CCCCN)NC(=O)[C@H](Cc1ccc(O)cc1)NC(=O)CNC(=O)[C@H](C)NC(=O)[C@H](CO)NC(=O)[C@H](CC(N)=O)NC(=O)[C@H](CC(C)C)NC(=O)[C@@H](NC(=O)[C@H](Cc1c[nH]c2ccccc12)NC(=O)CNC)[C@@H](C)O)C(=O)N[C@@H](CCCCN)C(N)=O` [[des-LLGP]Gal-B2] (H-[Sar]WTLNSAGYKKK(Palmitoyl)K-NH2), for which the values for the Ki in data set [3] and in data set [1] were 27.4 µM and at least 30 µM, respectively. As to `CCCCCCCCCCCCCCCC(=O)NCCCC[C@H](NC(=O)[C@@H](CCCCN)NC(=O)[C@@H](CCCCN)NC(=O)[C@H](Cc1ccc(O)cc1)NC(=O)CNC(=O)[C@H](C)NC(=O)[C@H](CO)NC(=O)[C@H](CC(N)=O)NC(=O)[C@H](CC(C)C)NC(=O)[C@@H](NC(=O)[C@H](Cc1c[nH]c2ccccc12)NC(=O)CNC)[C@@H](C)O)C(=O)N[C@H](CCCCN)C(N)=O` [D-[des-LLGP]Gal-B2] (H-[Sar]WTLNSAGY[dK][dK]K(Palmitoyl)[dK]-NH2), in data set [1], the inhibitory constant (Ki) was at least 30 µM.

The compound `CCCCCCCCCCCCCCCC(=O)NCCCC[C@H](NC(=O)[C@@H](CCCCN)NC(=O)[C@@H](CCCCN)NC(=O)CCCCCCNC(=O)[C@H](Cc1ccc(O)cc1)NC(=O)CNC(=O)[C@H](C)NC(=O)[C@H](CO)NC(=O)[C@H](CC(N)=O)NC(=O)[C@H](CC(C)C)NC(=O)[C@@H](NC(=O)[C@H](Cc1c[nH]c2ccccc12)NC(=O)CNC)[C@@H](C)O)C(=O)N[C@H](CCCCN)C(N)=O` [D-Gal(7-Ahp)-B2] (H-[Sar]WTLNSAGY[Ahp][dK][dK]K(Palmitoyl)[dK]-NH2) registered a half-life at 10 µg/mL in “Rat serum stability” (male, Sprague-Dawley, rat, 25% rat serum, pH 7.5) of over 10 h.
